CHRM4 agonist: agonists of human muscarinic M4 receptor (CHRM4). 360,000 compounds, 0.14% hits. CHO-K1 hM4/Gqi5, Fluo-8 calcium fluorescence; vehicle 0%, full acetylcholine response 100%. activation, % at 3 µM;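 active means activation above the run mean over all test wells plus 3 SD, cut at about 32% in these data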;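 further: peak over basal fluorescence ratio per well then scaled between controls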
Target sequence (P08173 whole entry, looked up): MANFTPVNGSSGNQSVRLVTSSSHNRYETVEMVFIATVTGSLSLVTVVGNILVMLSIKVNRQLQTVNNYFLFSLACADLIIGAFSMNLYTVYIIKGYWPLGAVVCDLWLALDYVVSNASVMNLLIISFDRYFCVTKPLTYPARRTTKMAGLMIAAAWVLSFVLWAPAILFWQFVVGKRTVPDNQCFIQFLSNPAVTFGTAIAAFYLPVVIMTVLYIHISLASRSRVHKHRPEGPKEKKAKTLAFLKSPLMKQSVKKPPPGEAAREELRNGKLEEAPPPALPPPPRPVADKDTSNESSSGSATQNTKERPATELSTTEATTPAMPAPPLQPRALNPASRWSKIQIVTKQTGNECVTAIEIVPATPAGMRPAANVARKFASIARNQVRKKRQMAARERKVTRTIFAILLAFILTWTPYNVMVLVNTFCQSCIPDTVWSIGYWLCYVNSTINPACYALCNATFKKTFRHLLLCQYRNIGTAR
M4 PAM: CHRM4 positive allosteric modulation. P08173. CHO-K1 hM4/Gqi5, Fluo-8 calcium fluorescence, ACh EC20; 0% = ACh EC20, 100% = maximal ACh. 360,000 compounds, 0.4% hits. activation, % at 3 µM;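 active means activation above its plate's cutoff, the mean activation of sample wells plus 3 SD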
M5 PAM: CHRM5 positive allosteric modulation; P08912; CHO-K1 hM5, Fluo-8 calcium, ACh EC20 PAM; 0% = ACh EC20, 100% = ACh EC100; activation, % at 3 µM; 360,000 compounds, 0.3% hits; AID 624038;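 active means activation above the run cutoff, the mean activation of all test compounds plus 3 SD, cut at about 18% in these data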
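Assay system: CHO-K1 hM5 cells / Incubation: Fluo-8 loading 80 min at 37 °C plus 30 min room temperature / Technique: Fluo-8 calcium dye fluorescence, kinetic read / Repeats: single replicate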
CHRM4 antagonist: CHRM4 antagonism in calcium assay; P08173; CHO-hM4 cells, ACh EC80, Fluo-8 calcium fluorescence; inhibition, % at 3 µM; 360,000 compounds, 0.73% hits;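 active means inhibition above its plate's cutoff, the mean inhibition of sample wells plus 3 SD, cut at about 27% in these data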
M5 ag: CHRM5 agonism in calcium assay; activation, % at 3 µM; P08912; AID 624037; 360,000 compounds, 0.19% hits; CHO-K1 hM5 cells, Fluo-8 calcium fluorescence; 0% DMSO wells, 100% maximal acetylcholine response;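 active means activation above the run's mean over test compounds plus 3 SD, cut at about 23% in these data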;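 further: signal is peak over basal fluorescence ratio across the kinetic read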
CHRM5 antagonist: CHRM5 antagonism in calcium assay | 360,000 compounds, 0.59% hits | CHO-hM5 cells, Fluo-8 calcium fluorescence, ACh EC80 | inhibition, % at 3 µM | AID 624040 | P08912;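 active means inhibition above a per-plate cutoff, the mean of that plate's test compounds plus 3 SD, cut at about 27% in these data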
Hits are given with their value; - = inactive. Shown are actives, neighbours in structure and some others; about 1.8% of the full set was active somewhere.

SMILES	CHRM4 agonist	M4 PAM	M5 PAM	CHRM4 antagonist	M5 ag	CHRM5 antagonist
Oc1ccc(-[n+]2c(-c3ccccc3)cc(-c3ccccc3)cc2-c2ccccc2)cc1	-	-	-	54	-	-
CN1CCN(c2ccc([N+](=O)[O-])c(Sc3ccccn3)c2)CC1	-	-	28.3	-	-	-
CC(=O)N1CCC(N2CCCC(C(=O)c3cccc(Cl)c3)C2)CC1 (stereo not drawn)	-	-	-	26.6	-	-
CCN(CC)CCCOC(=O)C(OC)(c1ccccc1)c1ccccc1	-	-	-	53	-	56
CC12Nc3ccccc3C(=O)N1Cc1cnnn1-c1ccccc12 (stereo not drawn)	-	-	-	-	-	-
C[N+]1(C)CCC(OC(=O)C(c2ccccc2)c2ccccc2)CC1	-	-	-	98	-	99
CS(=O)(=O)c1ccc(C2=C(CNC(=O)c3cccs3)[C@H]3CC[C@@H](C2)N3CCOc2ccccc2)cc1	-	-	-	-	-	-
Cc1ccc(-c2cc(-c3ccccc3)cc(-c3ccccc3)[n+]2-c2ccc(C(=O)O)cc2)cc1	-	25	-	-	-	-
O=C(COC(=O)Cc1ccccc1)NC(=O)NC1CCCCC1	-	-	-	-	-	-
O=S(=O)(NC1CN2CCC1CC2)c1ccc(Cl)cc1 (stereo not drawn)	-	-	-	-	-	-
CCC(CC)C1C(C#N)=C(N)Oc2c1c(=O)oc1ccccc21 (stereo not drawn)	-	-	-	-	-	-
COc1ccc(C(c2nnnn2C2CCCC2)N2CCC3(CC2)C(=O)NCN3c2ccccc2)cc1 (stereo not drawn)	-	-	-	-	-	-
COC(=O)C1=C(c2cccc(OCc3ccccc3)c2)C[C@@H]2CC[C@H]1N2C(=O)NCCc1ccc(F)cc1	-	-	-	39.8	-	-
c1ccc2c(CN3CCCCCCC3)c[nH]c2c1	-	-	-	32	-	-
COC(=O)C1=C(c2ccc(C(C)=O)cc2)C[C@@H]2CC[C@H]1N2C(=O)NCc1ccc(C(F)(F)F)cc1	36	-	-	-	38	-
O=C1NCN(c2ccccc2)C12CCN(C(c1cccc3ccccc13)c1nnnn1C1CCCCC1)CC2 (stereo not drawn)	-	-	-	-	-	-
Cc1c(CCC(=O)N2C[C@H]3C[C@@H](C2)c2cccc(=O)n2C3)c(=O)oc2c(C)c(O)ccc12	-	-	-	-	-	-
C[N+]1(C)C2CCC1CC(OC(=O)c1c[nH]c3ccccc13)C2 (stereo not drawn)	-	-	-	-	-	-
O=c1[nH]c2ccccc2n1C1CCN(C(CCc2ccccc2)c2nnnn2-c2ccc3c(c2)OCCO3)CC1 (stereo not drawn)	-	-	-	-	-	-
CS(=O)(=O)c1ccc(C2=C(CNC(=O)c3nccs3)[C@H]3CC[C@@H](C2)N3CCOc2ccccc2)cc1	-	-	-	49	-	-
C=CCn1c(O)c(C(CC)=Nc2ccccc2NC(C)=O)c(=O)[nH]c1=O	-	28	-	-	-	-
CC(C)(C)C(=O)N1Cc2cc(-c3ccccc3)ccc2-n2nncc2C1	-	-	-	-	-	-
Cc1cc(-c2ccccc2)cc(-c2ccccc2)[n+]1CCc1ccccc1	-	-	-	38	-	-
CC[N+](CC)(CC)CCCOC(=O)C(O)(c1ccccc1)C1CCCCC1 (stereo not drawn)	-	-	-	99	-	99
CCn1ccnc1CN1CCCC(C(=O)c2cccc(C(F)(F)F)c2)C1 (stereo not drawn)	-	-	-	46.8	-	-
O=c1[nH]c(=O)n(Cc2ccc(F)cc2)c(O)c1C=NCC1CCCO1 (stereo not drawn)	-	-	38	-	-	-
CCCC1(CC(C)CC)C(=O)NC(=O)NC1=O (stereo not drawn)	-	-	-	-	-	-
CCOC(C(=O)OCC(O)CN(CC)CC)(c1ccccc1)c1ccccc1 (stereo not drawn)	-	-	-	-	-	-
